Most compounds without a hit are left out; they make up all but 1.8% or so of the library.
UPR XBP1 act = activators of adaptive arm of unfolded protein response (XBP1); CHO-XBP1 luciferase reporter, IRE1-XBP1 UPR activation, luminescence; percent of tunicamycin response, DMSO as zero; activation, % at 20 µM; hit rate 0.33% among 330,000; AID 463104;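 active = versus positive control, 20 µM dose yields 30% or more activation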
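Assay system: CHO-XBP1 luciferase reporter cells; Schedule: 6 h treatment, 37 °C; Detection: glow luminescence from Steady-Glo reagent; Benchmarks: high control tunicamycin 10 µg/mL final, low control DMSO vehicle only.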
CRFBP-R2 block = blocks CRF-induced signaling of the CRF-BP/CRF-R2 complex | HEK293 CRF-R2/CRF-BP, CRF-induced calcium fluorescence | hit rate 0.59% among 350,000 | inhibition, % at 11.8 µM;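 active = inhibition of the ligand-induced calcium signal above about 50% at the single tested concentration, limit read from the data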
697 NFkB inh = lowers PMA/ionomycin-induced NF-kB signal in 697 B cells; inhibition, % at 4 µM; 697 B-cell NF-kB luciferase reporter, 16 h; hit rate 0.33% among 330,000; in the data active = inhibition above about 35%
Jurkat NFkB inh = inhibitors of the PMA/ionomycin-induced NF-kB reporter in Jurkat cells | inhibition, % at 4 µM | AID 435003 | hit rate 0.53% among 330,000 | PMA/ionomycin-induced NF-kB luciferase reporter, luminescence; in the data active = inhibition above about 50%
CHOP UPR activ = apoptotic UPR (CHOP) activation; AID 449763; hit rate 0.34% among 330,000; CHO-CHOP luciferase reporter, luminescence; percent of tunicamycin response over DMSO baseline; activation, % at 10 µM;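 active = at 10 µM dose, activation of 40% or more, normalized to positive control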
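Dosing – one dose, 10 µM in 0.5% DMSO · System – CHO-CHOP cells, stable luciferase reporter of PERK-eIF2a-CHOP signalling · Input – 500 cells/well · Control set – tunicamycin 10 µg/mL final as positive, DMSO-only wells as negative · Timing – 6 h compound treatment, 37 °C · Measure – % activation vs tunicamycin · Technique – luminescence read with Steady-Glo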
A number is an active result; . = inactive; / = no result given.

SMILES	UPR XBP1 act	CRFBP-R2 block	697 NFkB inh	Jurkat NFkB inh	CHOP UPR activ
CC(C)c1ccc(OCc2ccc(C(=O)N3CCCC3)o2)cc1	.	.	.	.	.
CCOC(=O)N1CCN(C(=O)CSc2nnc(-c3ccc(C)c(C)c3)o2)CC1	.	.	.	.	.
Cc1ccc2c(c1)N(C)/C(=C/c1cccc[n+]1CCO)S2	.	.	.	.	.
CC1(c2ccccc2)CC(C)(C)N2C(=O)/C(=C3\SC(=S)NC3=O)c3cccc1c32 (centres undefined)	/	54.3	/	/	/
O=c1[nH]cnc2c1ncn2C1OC(CO)C(O)C1O (centres undefined)	/	.	/	/	/
Cc1ccc(S(=O)(=O)NNC(=S)Nc2cccc(F)c2)cc1	.	93	.	.	.
O=[N+]([O-])c1ccc(NC(=S)NCc2ccc(F)cc2)cc1	.	67	.	.	.
Cc1cc(C)c(C)c(S(=O)(=O)N2CCC(C(=O)N3CC(C)CC(C)C3)CC2)c1C (centres undefined)	.	.	.	.	.
CCc1ccc(Nc2nnc(SC(C)C(=O)NC3CC3)s2)cc1 (centres undefined)	.	79	.	.	.
Cc1noc(C)c1COc1ccccc1C(=O)N1CCN(c2cccc(Cl)c2)CC1	.	.	.	.	.
COc1cc2sc(NC(=O)c3ccco3)nc2cc1Cl	.	.	.	.	.
CC(=O)c1sc(NC(=O)CCS(=O)(=O)c2ccc(Cl)cc2)nc1C	.	61.8	.	.	.
Cc1cc2nc(C)n(CCCN)c2cc1C	.	54.1	.	.	.
CC1=C(C(=O)OCc2ccccc2)C(/C=C/c2ccccc2)N2C(=O)CCSC2=N1 (centres undefined)	.	69	.	.	.
C=CCn1cnc2c(c1=O)c1nc3ccccc3nc1n2/N=C/c1cccc(OC)c1OC	.	54.0	.	.	.
N#CC1=C(N)OC2=C(C(=O)CCC2)C1c1cc2c(cc1Br)OCO2 (centres undefined)	.	.	.	.	.
COc1cccc(-n2nc(C#N)c(Cl)cc2=O)c1	.	74	.	.	.
CCOC(=O)N1CCN(C(=O)c2cc3n(n2)C(C(F)(F)F)CC(c2ccc4c(c2)OCO4)N3)CC1 (centres undefined)	.	.	.	.	.
CC(=O)Nc1ccc(NS(=O)(=O)c2ccc(-c3cnc(C4CC4)o3)cc2)cc1	.	.	.	.	.
CN1/C(=C/C=C/c2n(C)c3cc([N+](=O)[O-])c([N+](=O)[O-])cc3[n+]2C)C(C)(C)c2ccccc21	/	.	/	/	/
CC(=O)c1ccccc1NC(=O)c1ccc(OCc2c(C)noc2C)cc1	.	.	.	.	.
CCCCC1(C)OC(=O)C(=Cc2ccc(-c3ccc(Cl)c(C(=O)O)c3)o2)C(=O)O1 (centres undefined)	.	61	.	.	.
COC(=O)C1=C(C)N(Cc2ccccc2)C(=NCCN2CCOCC2)N[C@H]1CCc1ccccc1	.	.	.	.	.
Cc1nn(Cc2ccc(Cl)cc2)c(C)c1NC(=O)c1ccc([N+](=O)[O-])cc1	.	56	.	.	.
O=C(O)C1=CCCNC1	.	57	.	.	.
SMILES	UPR XBP1 act	CRFBP-R2 block	697 NFkB inh	Jurkat NFkB inh	CHOP UPR activ
Cc1cc(C)nc(SCC(=O)c2ccc(F)cc2)n1	.	.	.	.	.
N#C/C(=C(/O)c1ccc(C(=O)c2ccccc2)cc1)c1nc2ccccc2[nH]1	.	.	.	.	.
Cc1cccc(N2C(N)=NC(N)=NC23CCCCC3)c1	/	52	/	/	/
NS(=O)(=O)c1ccc(CNC(=S)Nc2ccc(F)c(Cl)c2)cc1	.	.	.	.	.
O=C(O)CCC(=O)Nc1ccc(Br)c(Cl)c1	.	67	.	.	.
Cc1cccc2c(CCNC(=O)c3ccc([N+](=O)[O-])cc3)c[nH]c12	.	57	.	.	.
CCCC12CN(C(=O)c3ccc([N+](=O)[O-])cc3)CC(C)(CN(C(=O)c3ccc([N+](=O)[O-])cc3)C1)C2=O	.	126.3	.	.	.
Cn1c(=O)n(C)c2cc(S(=O)(=O)Nc3ccccc3O)ccc21	.	.	.	.	.
O=C(O)C1=CCNCC1	.	.	.	.	.
Cc1cc([N+](=O)[O-])c2ccccc2c1NS(=O)(=O)c1ccccc1	/	119	/	/	/
COc1ccc(NC(=O)c2ccc(Br)o2)cc1	.	.	.	.	.
COC(=O)c1ccc(N/C=C/C(=O)c2ccccc2)cc1	.	.	.	.	.
O=C(NNC1=C(C(=O)C(F)(F)F)CCC1)c1cccc(Cl)c1	.	55	.	.	.
CC(C)Cn1c(SCC(=O)N2CCc3ccccc3C2)nc2cc(Cl)ccc2c1=O	.	118	.	.	.
COc1cc(OC)c2c(-c3cccc(-c4cccc(C)c4)c3)cc(=O)oc2c1	.	.	.	/	.
CC(C)N1C(=O)S/C(=C/c2ccccc2OCc2ccc(C(=O)O)cc2)C1=O	.	69	.	.	.
CCOc1ccc(NC(=O)Nc2cc(C)ccc2F)cc1	.	66.4	.	.	.
CCOC(=O)C1=C(C)N=C2SCCC(=O)N2[C@@H]1/C=C/c1ccccc1	.	.	.	.	.
Cc1nc2cc(C(=O)NCc3ccc4c(c3)OCO4)ccc2n1-c1ccc(Br)cc1	.	65	.	.	.
CCOC(=O)c1sc(-c2ccc(C(F)(F)F)cc2)nc1O	.	53.5	.	.	.
COc1ccc([C@H]2C[C@H](n3cc(COC(=O)c4ccccc4)nn3)[C@@H](O)CN2Cc2cccs2)cc1	/	.	/	/	/
Cc1cc([N+](=O)[O-])ccc1NCc1ccccc1[N+](=O)[O-]	.	91	.	.	.
COc1ccc(NC(=O)c2nc3nccc(C)n3n2)cc1S(=O)(=O)N1CCOCC1	.	108.5	.	.	.
O=C1NN(c2ccccc2)C(=O)/C1=C/c1cccs1	31	/	.	.	.
CN(Cc1cccc(Cl)c1)C(=O)C1CCC(=O)N(C2CC2)C1 (centres undefined)	.	81	.	.	.
SMILES	UPR XBP1 act	CRFBP-R2 block	697 NFkB inh	Jurkat NFkB inh	CHOP UPR activ
CC(=O)N1c2ccc(S(=O)(=O)N(C)CC(=O)NC3CCCC3)cc2CC1C (centres undefined)	.	62.8	.	.	.
C/C(=N\NC(=O)CCc1ccccc1)C1C(=O)c2ccccc2C1=O	.	.	.	.	.
COc1ccc(S(=O)(=O)N/N=C(/C)c2ccc(Cl)cc2)cc1	.	.	.	.	.
CC1CN(CC(=O)Nc2nc(-c3ccc(Cl)cc3)cs2)CC(C)O1 (centres undefined)	/	.	/	/	/
Cc1ccc(C(=O)NNC(=O)c2cc(C)nc3ccccc23)cc1	.	.	.	.	.
Cc1cc(NC(=O)c2ccco2)sc1C	.	.	.	.	.
CN(c1ccc(C(=O)N2CCN(Cc3ccc4c(c3)OCO4)CC2)cc1)S(=O)(=O)c1ccccc1	.	68	.	.	.
CN(C)c1ccc(C=C2C(=O)OC(C)(C)OC2=O)cc1	.	52	.	.	.

High-throughput results (PubChem)
